# Screening data as filed in PubChem.
# Hits are enriched below; roughly 2.7% of the tested compounds scored in any of these assays.
# PAFAH1B2 inh – PAFAH1B2 enzyme inhibitors, primary screen, biochemical, fluorescence polarization, human. Platelet-activating factor acetylhydrolase IB subunit alpha2 (Homo sapiens), P68402. recombinant PAFAH1B2, FP-rhodamine activity probe. inhibition, % at 3.39 µM. hit rate 1.2% among 340,000;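 active = inhibition above the mean of all tested compounds plus 3 SD, cut at about 24% in these data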;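 note: 0% = enzyme with DMSO and 100% = wells lacking PAFAH1B2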
# Target sequence (P68402 whole entry, looked up): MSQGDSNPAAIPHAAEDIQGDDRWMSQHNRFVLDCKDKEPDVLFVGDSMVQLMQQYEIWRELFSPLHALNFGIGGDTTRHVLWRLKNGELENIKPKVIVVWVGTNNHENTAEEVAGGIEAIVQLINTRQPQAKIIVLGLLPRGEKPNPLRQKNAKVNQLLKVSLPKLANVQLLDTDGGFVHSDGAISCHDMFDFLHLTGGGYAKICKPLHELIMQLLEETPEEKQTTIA
# ARFGAP1 inh – inhibitors of rat ARFGAP1 GAP activity, primary screen, biochemical, fluorescence polarization, GDP tracer. ADP-ribosylation factor GTPase-activating protein 1 (Rattus norvegicus), Q62848. Arfgap1-stimulated ARF1 GTP hydrolysis, GDP FP detection. inhibition, % at 16.5 µM. hit rate 0.26% among 360,000. AID 651572, 2012;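 active = inhibition above a per-plate limit, mean inhibition of low control wells plus 3 SD, cut at about 25% in these data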;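 note: 0% = DMSO wells with enzyme and 100% = wells lacking Arfgap1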
# Target sequence (Q62848 1-136 limits assumed): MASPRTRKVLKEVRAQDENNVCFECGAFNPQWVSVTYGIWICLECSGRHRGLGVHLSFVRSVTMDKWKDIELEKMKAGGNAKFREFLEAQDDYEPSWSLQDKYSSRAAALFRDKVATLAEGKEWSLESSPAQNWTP
#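 Repeats: one replicate per compound; assay system: rat Arfgap1 catalytic domain, aa 1-136; times: enzyme reaction 120 min at 25 °C after 20 min preincubation; detection: FP of antibody-bound GDP Alexa 633 tracer, ex 620/em 688 nm; benchmarks: high control wells lacking Arfgap1, low control full reaction with DMSO; reagent: human ARF1(Δ1-17)-GTP substrate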
# ASAP1 inh – inhibitors of human ASAP1 ArfGAP activity, primary screen, biochemical, fluorescence polarization. Arf-GAP with SH3 domain, ANK repeat and PH domain-containing protein 1 (Homo sapiens), …. ASAP1-stimulated ARF1 GTP hydrolysis, GDP FP detection. inhibition, % at 16.5 µM. hit rate 0.19% among 360,000. AID 624377, 2012; in the data active = inhibition above about 25%;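 note: 0% = vehicle with enzyme and substrate and 100% = no enzyme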
# pPAFAH FP inh – pPAFAH enzyme inhibitors, primary screen, biochemical, fluorescence polarization, human; Platelet-activating factor acetylhydrolase (Homo sapiens), Q13093; recombinant pPAFAH, FP-rhodamine probe fluorescence polarization; inhibition, % at 3.39 µM; hit rate 1.5% among 330,000;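 active = inhibition above the mean inhibition across the screen plus 3 SD, cut at about 25% in these data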;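 note: inhibitors block binding of the rhodamine activity-based probe so polarization drops; 0% = enzyme with DMSO and 100% = wells lacking pPAFAH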
# PAFAH2 inh – PAFAH2 enzyme inhibitors, primary screen, biochemical, fluorescence polarization, human | Platelet-activating factor acetylhydrolase 2, cytoplasmic (Homo sapiens), Q99487 | recombinant PAFAH2, FP-rhodamine activity probe | inhibition, % at 3.39 µM | hit rate 0.99% among 340,000;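 active = inhibition above the mean over all tested compounds plus 3 SD, cut at about 30% in these data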;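 note: inhibitors block probe labeling of enzyme so polarization drops; 0% = enzyme with DMSO and 100% = wells lacking PAFAH2 protein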
# PAFAH1B3 inh – PAFAH1B3 enzyme inhibitors, primary screen, biochemical, fluorescence polarization, human. hit rate 0.28% among 340,000. inhibition, % at 3.39 µM. recombinant PAFAH1B3, FP-rhodamine probe. Platelet-activating factor acetylhydrolase IB subunit alpha1 (Homo sapiens), Q15102;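 active = inhibition above the screen-wide average of all tested compounds plus 3 SD, cut at about 25% in these data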;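 note: 0% = enzyme with DMSO only and 100% = wells lacking PAFAH1B3 protein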
# Target sequence (Q15102 whole entry, looked up): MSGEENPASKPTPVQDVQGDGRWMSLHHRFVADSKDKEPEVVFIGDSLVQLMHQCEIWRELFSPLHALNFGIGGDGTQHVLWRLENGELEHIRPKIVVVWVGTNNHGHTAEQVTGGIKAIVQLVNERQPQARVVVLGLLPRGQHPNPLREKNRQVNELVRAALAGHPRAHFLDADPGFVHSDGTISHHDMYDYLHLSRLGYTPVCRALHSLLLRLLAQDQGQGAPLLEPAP
# pPAFAH FP conf – pPAFAH (PLA2G7) enzyme inhibitors, confirmation, biochemical, fluorescence polarization, human; shares compounds with pPAFAH FP inh; recombinant pPAFAH, FP-Rh probe fluorescence polarization; inhibition, % at 3.39 µM; hit rate 72% among 2,300; AID 463230, 2010;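 active = mean inhibition of the triplicate above the hit cutoff set for the earlier primary screen, cut at about 25% in these data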;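 note: 0% = enzyme with DMSO and 100% = wells lacking pPAFAH enzyme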
# * hit, by the source's call; x = no result given.
SMILES,PAFAH1B2 inh,ARFGAP1 inh,ASAP1 inh,pPAFAH FP inh,PAFAH2 inh,PAFAH1B3 inh,pPAFAH FP conf
CC(=O)N1CCN(c2ccc(N3CCN(C(C)=O)[C@@H](C)C3)c(C)c2)[C@@H](C)C1,x,-8.1,-7.0,x,x,x,x
O=C1CC(N(O)c2ccccc2)C(=O)N1c1cc(Cl)cc(Cl)c1 (stereo not drawn),7.1,-1.3,6.4,51.2*,-4.1,5.6,7.5
COc1cccc(CNC(=O)CCC2CCCN(Cc3cc(Cl)ccc3O)C2)c1 (stereo not drawn),3.7,5.2,-6.3,92.2*,1.2,-4.6,68.3*
CC(C)(C)n1nnnc1C(c1ccccc1)N1CCCN(Cc2ccc(F)cc2)CC1 (stereo not drawn),x,6.2,2.1,x,x,x,x
CC(NC(=S)Nc1cccc(F)c1)C(c1cccs1)N1CCOCC1 (stereo not drawn),8.4,8.7,1.2,46.7*,5.1,8.4,2.4
Cc1cccc(/C=C/C(=O)c2cc(Br)ccc(=O)c2O)c1,2.7,-16.8,-3.3,50.2*,34.0*,13.0,22.4
CC(=O)c1ccc(NC(=O)COC(=O)C2C3CC4OC(=O)C2C4C3)cc1 (stereo not drawn),-5.5,6.8,-1.3,0.3,25.3,6.0,x
Cc1ccc(NC(=O)c2cc3c(=O)oc4ccc(C)cc4c3s2)nc1,x,x,x,66.3*,x,x,6.2
O=S(=O)(c1ccccc1)N1CCC(=NO)CC1,8.2,-14.1,5.5,-1.4,9.6,10.4,x
COc1cc(C=NNc2ccc(S(=O)(=O)Nc3ccccc3C(=O)O)cc2[N+](=O)[O-])ccc1O,30.5*,-4.7,10.9,62.8*,47.5*,20.8,77.8*
CC(C)CC(NC(=O)OCc1ccccc1)C(=O)NCC(=O)NCC(=O)OCc1ccccc1 (stereo not drawn),x,-6.3,3.6,x,x,x,x
CCCCNC(=O)C(NC(=O)c1ccccc1)C(=O)c1ccccc1 (stereo not drawn),x,5.1,0.0,x,x,x,x
CCCCOc1ccc(C(=O)NC2CCCCN(C)C2=O)cc1 (stereo not drawn),x,-0.7,-2.9,x,x,x,x
COc1ccccc1N=Nc1ccc(O)c2ncccc12,5.6,4.4,10.6,43.8*,6.4,18.4,25.2*
CC1(c2cccc(Br)c2)NC(=O)N(CC(=O)c2ccc3c(c2)OCCO3)C1=O (stereo not drawn),6.9,-8.2,-10.5,37.6*,1.9,-1.1,2.0
Nc1nc(-c2ccc(NC(=O)c3ccco3)cc2)cs1,4.6,-2.9,-3.1,3.7,10.6,7.7,x
CCN1C(=NCCc2cccs2)N[C@@H](c2cccs2)C(C(=O)OC)=C1C,1.0,x,x,3.2,-4.5,9.6,x
C[C@@H]1CN([C@H](C)CO)C(=O)CCCn2nncc2CO[C@H]1CN(C)Cc1ccccc1C(F)(F)F,x,11.8,-4.5,x,x,x,x
CCN(C[C@H]1N[C@@](CC)(C(=O)OC)[C@H]2C(=O)N(Cc3ccccc3)C(=O)[C@@H]12)C(=O)COc1ccccc1,0.5,-8.6,19.7,1.5,9.6,9.5,x
OCc1ccc(-c2cccc3nccn23)cc1,x,7.8,7.2,x,x,x,x
COc1ccc(CCCNC(=O)C2Cc3c(-c4ccc(NC(C)=O)cc4)ccnc3O2)cc1 (stereo not drawn),x,-3.7,-6.8,x,x,x,x
O=C(C(=O)N1CCN(S(=O)(=O)c2ccc(F)cc2)CC1)c1cccc(C(F)(F)F)c1,x,-5.5,-1.5,x,x,x,x
O=C(NCCC(F)(F)F)c1cccc2c(-c3ccc(F)c(F)c3)coc12,x,13.6,0.7,x,x,x,x
COc1cc(CNC(=O)Nc2cccn3nc(COCCO)nc23)cc(OC)c1OC,x,-20.1,-1.2,x,x,x,x
Cc1cc(F)ccc1C(O)c1ncc(-c2ccc3ccccc3c2)[nH]1 (stereo not drawn),x,6.8,11.7,x,x,x,x
SMILES,PAFAH1B2 inh,ARFGAP1 inh,ASAP1 inh,pPAFAH FP inh,PAFAH2 inh,PAFAH1B3 inh,pPAFAH FP conf
CC1=C(C(=O)OCCCBr)C(c2ccc3c(c2)OCO3)NC(=O)N1 (stereo not drawn),-4.7,x,x,42.8*,3.6,-0.6,5.6
Cc1cccc(CS(=O)(=O)Cc2ccc(C(=O)NCCCN3CCOCC3)o2)c1,2.8,2.6,10.6,11.6,-3.3,8.2,x
C[C@@H]1ON(C)[C@H]2C[C@H]3c4[nH]c5c(-c6ccc(C(F)(F)F)cc6)cccc5c4CCN3C(=O)[C@@H]12,x,13.0,6.9,x,x,x,x
Cc1ccc(S(=O)(=O)Nc2cc(Cl)c(O)c3ncccc23)cc1,8.2,8.0,15.1,45.8*,5.4,18.7,36.9*
C=CCn1c(SC(C)C(=O)Nc2ccc(F)c(F)c2F)nnc1C1CC1 (stereo not drawn),-0.2,11.2,-3.3,35.2*,0.4,-6.6,2.0
CC1=C(/C=C/C(C)=C/C=C/C(C)=C/C(=O)Nc2ccc(O)cc2)C(C)(C)CCC1,8.3,-2.3,-2.7,54.0*,-1.1,2.4,53.4*
O=C(Nc1ccc(-c2csc(Nc3ccc(Cl)cc3)n2)cc1)c1cccc(C(F)(F)F)c1,x,19.1,20.7,44.4*,x,x,23.8
COC(=O)c1cc(S(=O)(=O)NCC2CCN(Cc3cccc(F)c3)CC2)cn1C,5.0,-3.0,2.3,2.6,3.4,0.2,x
CC(C)(C)c1cc(C(=O)N/N=C/c2ccc(-c3ccccc3[N+](=O)[O-])o2)n[nH]1,5.3,-1.8,-4.4,58.1*,9.0,5.5,9.1
Cc1noc(C)c1COC(=O)CNC(=O)c1ccc(Cl)cc1,4.0,-4.2,-6.8,3.7,4.0,-2.2,x
O=C1C=C(O)c2c(O)cc(O)c(O)c2C1=O,19.3,-20.6,-9.1,85.4*,44.8*,40.0*,51.8*
O=C(N/N=C/c1coc2ccccc2c1=O)c1ccncc1,6.9,8.2,1.0,x,-2.1,13.2,x
O=C(Nc1cc(S(=O)(=O)N2CCOCC2)ccc1O)c1ccc(NS(=O)(=O)c2ccc(Cl)s2)cc1,7.2,-6.4,21.1,45.0*,2.5,-4.4,45.3*
